# Results: paper PMC6921677 (ACS Omega, 2019)
# Like-named read-outs stand apart in the source and are kept apart here.
# How the values were obtained:
# CAL-27 (oral cancer) = assay: MTT cell cytotoxicity assay, CAL-27; format: cell-based; conditions: Homo sapiens, CAL-27, 48 h, read-out: CAL-27 IC50 ± S.D
# How it was run: (§1)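 Cells maintained in high-glucose DMEM with 2 mM L-glutamine, 10% FBS and 1% antibiotics, passaged before 70% confluency. Seeded at 10 000/well, left overnight at 37 °C, washed, then exposed to a range of test compound concentrations for 48 h. MTT (0.5 mg/mL as added) for 4 h, formazan dissolved in DMSO, OD 570 nm. IC50 fitted from percent inhibition.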
# [1] = system: NIH-3T3 (mouse normal fibroblast); assay: MTT cell cytotoxicity assay, NIH-3T3; format: cell-based; conditions: read-out: NIH-3T3 IC50 ± S.D
# How it was run: as §1
# NCI-H460 (lung cancer) = assay: MTT cell cytotoxicity assay, NCI-H460; format: cell-based; conditions: Homo sapiens, NCI-H460, 48 h, read-out: NCI-H460 IC50 ± S.D
# How it was run: as §1
# S. aureus (NCTC 6571) = assay: crystal violet biofilm inhibition assay, S. aureus; format: cell-based, Staphylococcus aureus; conditions: biofilm inhibition at 500 μM
# How it was run: (§2)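 Strains cultured in tryptone soya broth or agar. Test compound twofold serially diluted (500–1 μM) in TSB and inoculated at 5 x 10^5 CFU/mL. Incubated 24 h at 37 °C. Medium discarded and wells washed with sterile water, then stained with 0.1% w/v crystal violet for 15 min. Washed and air-dried; bound dye taken up in 30% v/v acetic acid. A590 gave percent biofilm inhibition.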
# [2] = system: K. pneumoniae (ATCC 13882); assay: crystal violet biofilm inhibition assay, K. pneumoniae; format: cell-based, Klebsiella pneumoniae; conditions: for K. pneumonia % inhibition ± S.D: biofilm inhibition at 250 μM; for K. pneumonia MBIC dose: biofilm inhibitory concentration, 24 h, crystal violet
# How it was run: as §2
# E. coli (ATCC 25922) = assay: crystal violet biofilm inhibition assay, E. coli; format: cell-based, Escherichia coli; conditions: for E. coli % Inhibition ± S.D: biofilm inhibition at 250 μM; for E. coli MBIC dose: biofilm inhibitory concentration, 24 h, crystal violet
# How it was run: as §2
# [3] = system: A. baumannii (ATCC 19606); assay: crystal violet biofilm inhibition assay, A. baumannii; format: cell-based, Acinetobacter baumannii; conditions: for A. baumannii MBIC dose: biofilm inhibitory concentration, 24 h, crystal violet
# How it was run: as §2
Compound,IC50 (CAL-27 (oral cancer)),"IC50 ([1]; Mus musculus, NIH3T3, 48 h)",IC50 (NCI-H460 (lung cancer)),S. aureus % Inhibition ± S.D (S. aureus (NCTC 6571)),K. pneumonia % inhibition ± S.D [2],K. pneumonia MBIC dose [2],E. coli % Inhibition ± S.D (E. coli (ATCC 25922)),E. coli MBIC dose (E. coli (ATCC 25922)),A. baumannii % Inhibition ± S.D ([3]; biofilm inhibition at 250 μM),A. baumannii MBIC dose [3],"IC50 ([1]; MTT, 48 h treatment, normal mouse fibroblast)",A. baumannii % Inhibition ± S.D ([3]; biofilm inhibition at 125 μM)
O=c1[nH]cc(F)c(=O)[nH]1 [5-fluorouracil],2410 ± 890 nM,> 100 µM,4.54 ± 1.67 µM,–,–,–,–,–,–,–,–,–
"O.O.O.O.O=C([O-])Cc1ccccc1Nc1c(Cl)cccc1Cl.O=C([O-])Cc1ccccc1Nc1c(Cl)cccc1Cl.[K+].[K+].c1cnc2c(c1)ccc1cccnc12.c1cnc2c(c1)ccc1cccnc12 [Complex 2, [K2(phen)2(dcf)2(H2O)4]]",–,–,–,–1.497 ± 0.288%,77.26 ± 0.063%,250 µM,72 ± 0.091%,250 µM,86.158 ± 0.068%,250 µM,–,–
"O.O.O=C([O-])Cc1ccccc1Nc1c(Cl)cccc1Cl.[Li+].c1cnc2c(c1)ccc1cccnc12 [Complex 3, [Li(phen)(H2O)2][dcf]]",–,–,–,3.306 ± 0.166%,77.91 ± 0.062%,250 µM,76.22 ± 0.026%,250 µM,–,125 µM,135 ± 4.96 µM,87.924 ± 0.073%
